Rows were chosen to be rich in hits. Some 6% of all compounds tested hit in one or more screens of this group.
Lung fibro prol – blocks proliferation of human lung fibroblasts | LL 47 human lung fibroblast viability, ATP luminescence; stronger effect = lower value | viability, % at 10 µM | hit rate 1.1% among 85,000 | AID 719;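 active = viability at or below 50% in the single dose screen; inactive = viability above 50%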;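 note: compound exposure lasted 72 h before the ATP readout; 100% = median luminescence of untreated cell-only wells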
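test system = LL 47 human lung fibroblasts | amount = 1,150 fibroblasts seeded per well | medium = 15% FBS in IMEM | times = overnight cell rest, 72 h compound treatment at 37 °C | measured by = CellTiter-Glo luminescence measuring cellular ATP | read-out = viability percentage against median untreated-cell control | benchmarks = cell-only wells, no compound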
HUVEC prolif 384 – human endothelial cell proliferation inhibition. HUVEC proliferation, CellTiter-Glo luminescence, 72 h; stronger effect = lower value. viability, % at 10 µM (by protocol). hit rate 1.1% among 86,000. AID 648;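 active = viability at or below 30%; inactive = viability above 30%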;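 note: 100% = median luminescence of DMSO-only cell control wells on each plate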
cytoskel mod – cytoskeleton assembly modification. HUVEC TNFa F-actin phalloidin imaging, high content. inhibition, % at 2 µM. hit rate 0.18% among 91,000;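 active = inhibition above the batch mean plus 3 SD and confirmed as a hit by visual image inspection, cut at about 30% in these data, passing the limit was not always enough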
Jurkat tox 60K – cytotoxic compounds reducing Jurkat cell viability | Jurkat E6.1 viability, ATP luminescence, 48 h | inhibition, % at 4 µM | hit rate 1.2% among 56,000 | AID 463;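 active = inhibition above the mean inhibition of all tested compounds plus 3 SD, cut at about 28% in these data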
H69AR inhibit – growth inhibitors of human H69AR lung tumor cells. H69AR lung tumor viability, ATP luminescence, 72 h; stronger effect = lower value. viability, % at 10 µM. hit rate 6% among 85,000;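 active = viability at or below 40%; inactive = viability above 40%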;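 note: multidrug resistant small cell line overexpressing MRP-1 efflux transporter; 100% = mean luminescence of untreated control wells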
Pyk2 oligo antag – blocks oligomerization of human Pyk2 in cells | Q293 cells, Pyk2 FERM NanoBiT luminescence; stronger effect = lower value | hit rate 0.83% among 99,000 | z-score (the deposit names both 25 µM and 10 µM) | AID 1347419 | Q14289;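 active = Z-score of -3 or lower, scaled per plate to the spread of control and sample wells; inactive = z-score above -3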;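 note: negative z-score means lost luminescence so less FERM oligomerization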
Target sequence (Q14289 whole entry, looked up): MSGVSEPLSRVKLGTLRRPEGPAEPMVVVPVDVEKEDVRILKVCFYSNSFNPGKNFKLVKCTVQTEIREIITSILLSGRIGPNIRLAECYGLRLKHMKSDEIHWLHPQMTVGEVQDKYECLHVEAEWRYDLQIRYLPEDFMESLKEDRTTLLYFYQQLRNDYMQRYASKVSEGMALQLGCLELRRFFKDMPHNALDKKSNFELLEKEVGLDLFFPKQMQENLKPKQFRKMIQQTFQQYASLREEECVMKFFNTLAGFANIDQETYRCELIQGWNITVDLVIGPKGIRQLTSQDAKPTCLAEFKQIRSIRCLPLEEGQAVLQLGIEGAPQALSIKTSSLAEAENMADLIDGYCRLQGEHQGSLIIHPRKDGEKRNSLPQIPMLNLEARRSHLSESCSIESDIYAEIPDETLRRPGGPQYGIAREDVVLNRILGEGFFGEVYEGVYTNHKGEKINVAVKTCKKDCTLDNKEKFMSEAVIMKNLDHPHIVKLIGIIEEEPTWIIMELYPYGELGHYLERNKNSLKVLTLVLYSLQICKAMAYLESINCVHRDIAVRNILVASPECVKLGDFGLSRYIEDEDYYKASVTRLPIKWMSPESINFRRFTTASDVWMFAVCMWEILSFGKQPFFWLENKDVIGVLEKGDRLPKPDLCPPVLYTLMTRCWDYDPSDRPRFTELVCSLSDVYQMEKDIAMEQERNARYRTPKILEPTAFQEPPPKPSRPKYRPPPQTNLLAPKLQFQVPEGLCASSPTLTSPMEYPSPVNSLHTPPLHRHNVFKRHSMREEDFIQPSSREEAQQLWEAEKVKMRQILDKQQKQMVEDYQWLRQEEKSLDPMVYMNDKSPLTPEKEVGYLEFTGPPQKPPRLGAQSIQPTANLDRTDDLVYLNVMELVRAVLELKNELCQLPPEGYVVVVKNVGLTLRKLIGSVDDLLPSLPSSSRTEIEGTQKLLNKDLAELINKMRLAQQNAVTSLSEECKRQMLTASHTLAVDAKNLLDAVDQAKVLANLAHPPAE
* hit, by the source's call.

For Cc1ccccc1/C=c1\s/c(=C\C(=O)C(C)(C)C)[nH]c1=O the results were Lung fibro prol 69, HUVEC prolif 384 52, cytoskel mod -9, H69AR inhibit 19* and Pyk2 oligo antag -1.7.
Cc1ccc(N2C(N)=C(C#N)C(c3ccsc3)C3=C2CC(C)(C)CC3=O)cc1 (centres undefined) was read as Lung fibro prol 87, HUVEC prolif 384 84, cytoskel mod -12, H69AR inhibit 48 and Pyk2 oligo antag 0.53.
For O=S(=O)(CCSc1nc2ccccc2s1)c1nc2ccccc2s1 the results were Lung fibro prol 35*, HUVEC prolif 384 14*, cytoskel mod 4, H69AR inhibit 1.5* and Pyk2 oligo antag -2.1.
Screening CCOc1ccc(/C(O)=C2\C(=O)C(=O)N(CCOCCO)C2c2ccccc2OC)cc1 (centres undefined) returned Lung fibro prol 123, HUVEC prolif 384 106, cytoskel mod 6, H69AR inhibit 107 and Pyk2 oligo antag 1.6.
For Cc1cccc(-n2nnnc2SC(C)C(=O)NCCC2=CCCCC2)c1 (centres undefined) the results were Lung fibro prol 95, HUVEC prolif 384 103, cytoskel mod -24, H69AR inhibit 35* and Pyk2 oligo antag -0.06.
Screening O=S(=O)(c1ccc(S(=O)(=O)N2CCCC2)cc1)N1CCCCCC1 returned Lung fibro prol 102, HUVEC prolif 384 95, cytoskel mod 12, Jurkat tox 60K 4, H69AR inhibit 95 and Pyk2 oligo antag 0.05.
`Cc1cc(C(=O)NNC(=S)NC(=O)/C=C/c2ccccc2Cl)n[nH]1` gave Lung fibro prol 80, HUVEC prolif 384 80, cytoskel mod 13, H69AR inhibit 36* and Pyk2 oligo antag -0.55.
For O=C(COC(=O)Cc1ccc(S(=O)(=O)N2CCCCC2)s1)Nc1ccc2c(c1)OCO2 the results were Lung fibro prol 103, HUVEC prolif 384 92, cytoskel mod 23, Jurkat tox 60K 6, H69AR inhibit 25* and Pyk2 oligo antag 0.24.
CCOC(=O)c1ccc(Nc2nc(C(=O)OCC)nc3ccccc23)cc1 was read as Lung fibro prol 103, HUVEC prolif 384 70, cytoskel mod 22, H69AR inhibit 38* and Pyk2 oligo antag -2.9.
O=C(Nc1nnc(-c2ccco2)s1)c1ccccc1 was read as Lung fibro prol 102, HUVEC prolif 384 93, Jurkat tox 60K 1, H69AR inhibit 101 and Pyk2 oligo antag 0.78.
COc1cccc(C(C(=O)NC2CCCCC2)N(CC2CCCO2)C(=O)CNC(=O)c2ccco2)c1 (centres undefined) was read as Lung fibro prol 99, HUVEC prolif 384 97, cytoskel mod 8, H69AR inhibit 98 and Pyk2 oligo antag 0.62.
CCOC(=O)c1sc2nc(N3CCCC3)c3c(c2c1N)CC(C)(C)OC3 was read as cytoskel mod 5, Jurkat tox 60K -5 and Pyk2 oligo antag -0.49.
CCn1c(SCC(=O)Nc2ccc(NC(=O)c3ccco3)c(OC)c2)nc2ccccc2c1=O was read as Lung fibro prol 88, HUVEC prolif 384 53, cytoskel mod -8, Jurkat tox 60K -1, H69AR inhibit 10* and Pyk2 oligo antag 0.09.
`COc1ccccc1-c1nnc(SCc2nc3ccccc3s2)n1C` gave Lung fibro prol 103, HUVEC prolif 384 99, cytoskel mod -22, H69AR inhibit 84 and Pyk2 oligo antag -0.42.
For N#CC(C#N)=c1ccc2c(c1)NC1(CCCCC1)N=2 the results were Lung fibro prol 7.4*, HUVEC prolif 384 28*, cytoskel mod 41, Jurkat tox 60K 42*, H69AR inhibit 1.1* and Pyk2 oligo antag -0.8.
For O=C(Nc1cccc(-c2nnc(-c3ccccc3)o2)c1)c1ccco1 the results were Lung fibro prol 101, HUVEC prolif 384 83, Jurkat tox 60K 6, H69AR inhibit 15* and Pyk2 oligo antag -1.9.
`O=[N+]([O-])c1ccc(/C=N/Nc2nc(N3CCCCCC3)nc(N3CCCCCC3)n2)o1` gave Lung fibro prol 85, HUVEC prolif 384 70, cytoskel mod 4, H69AR inhibit 28* and Pyk2 oligo antag -0.27.
For Oc1ccc(Nc2nc(-c3ccc4ccccc4c3)cs2)cc1 the results were Lung fibro prol 47*, HUVEC prolif 384 55, cytoskel mod 18, H69AR inhibit 19* and Pyk2 oligo antag 0.2.
COc1ccc(-c2oc(NC(=O)CCl)c(C#N)c2-c2ccc(OC)cc2)cc1 was read as Lung fibro prol 26*, HUVEC prolif 384 4.3*, cytoskel mod -4, H69AR inhibit 1.8* and Pyk2 oligo antag -0.63.
For CN1CCN(C(=O)C2CC(c3c(F)cccc3Cl)=NO2)CC1 (centres undefined) the results were Lung fibro prol 101, HUVEC prolif 384 102, Jurkat tox 60K -3, H69AR inhibit 108 and Pyk2 oligo antag -0.15.
For Cc1cc(=O)oc(C)c1C(=O)N1CCc2c([nH]c3ccccc23)C1C(C)C (centres undefined) the results were Lung fibro prol 98, HUVEC prolif 384 97, cytoskel mod -10, Jurkat tox 60K -5 and H69AR inhibit 82.
Screening CCOc1ccc(/C(O)=C2\C(=O)C(=O)N(c3cc(C)on3)C2c2ccccc2OC)cc1 (centres undefined) returned cytoskel mod -44, Jurkat tox 60K -2 and Pyk2 oligo antag -1.4.
CCOC(=O)N1CCN(C(=O)c2ccc(C)c(S(=O)(=O)Nc3cccc(C)c3C)c2)CC1 was read as Lung fibro prol 82, HUVEC prolif 384 85, cytoskel mod -28, Jurkat tox 60K 6, H69AR inhibit 40* and Pyk2 oligo antag -0.7.
`COc1ccccc1NC(=O)CC1C(=O)NCCN1C(=O)Nc1ccc(Cl)c(Cl)c1` (centres undefined) gave Lung fibro prol 86, HUVEC prolif 384 15*, cytoskel mod 3, Jurkat tox 60K -5, H69AR inhibit 53 and Pyk2 oligo antag -0.29.
For O=C(Oc1c(CN2CCOCC2)cc(Cl)c2cccnc12)c1ccc(F)cc1 the results were Lung fibro prol 4.5*, HUVEC prolif 384 77, cytoskel mod 3, Jurkat tox 60K 23, H69AR inhibit 88 and Pyk2 oligo antag -1.1.
For Cc1ccc(C2=N/C(=C\c3cccs3)C(=O)N2Nc2ccccc2)cc1 the results were Lung fibro prol 95, HUVEC prolif 384 92, cytoskel mod 29, H69AR inhibit 99 and Pyk2 oligo antag -1.6.
`Cc1nnc(Sc2nc(Sc3nnc(C)s3)nc(N3CCN(C)CC3)n2)s1` gave Lung fibro prol 6.1*, HUVEC prolif 384 69, Jurkat tox 60K 101* and H69AR inhibit 0.6*.
For CC(=O)C1=C(O)C(=O)N(Cc2cccnc2)C1c1ccc(C)cc1 (centres undefined) the results were Lung fibro prol 97, HUVEC prolif 384 124, cytoskel mod 13 and H69AR inhibit 96.
CCN(CC)C(=O)CSc1nc2cc3c(cc2c(=O)n1Cc1ccc2c(c1)OCO2)OCO3 was read as Lung fibro prol 88, HUVEC prolif 384 85, H69AR inhibit 98 and Pyk2 oligo antag -3.1*.
For Cc1ccc(C(=O)Nc2ccc3cn[nH]c3c2)cc1S(=O)(=O)N1CCCCC1 the results were Lung fibro prol 93, HUVEC prolif 384 99, H69AR inhibit 30* and Pyk2 oligo antag -1.8.
For COc1cccc(C(=O)Cn2c(=O)n(CC3CCCO3)c(=O)c3ccccc32)c1 (centres undefined) the results were Lung fibro prol 97, HUVEC prolif 384 94, cytoskel mod -18, H69AR inhibit 75 and Pyk2 oligo antag -1.9.
`COc1cc(-c2nc3cnccn3c2Nc2ccc(C)cc2)ccc1O` gave Lung fibro prol 86, HUVEC prolif 384 84, cytoskel mod 10, H69AR inhibit 56 and Pyk2 oligo antag -1.7.

Screening results deposited in PubChem by several laboratories.
